Sampled rows, rich in hits. Any-hit rate of the full collection: about 3.6%.
DNA FID counter: compounds displacing fluorescent DNA intercalator, primary screen, artefact control for HCV NS3 helicase inhibitor project, biochemical, FID fluorescence. actives 0.17% (n = 290,000). DNA fluorescent intercalator displacement. inhibition, % at 7.9 µM; in the data active = inhibition above about 37%;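 note: 0% = vehicle and 100% = reference compound; higher means more ethidium bromide displaced from hairpin DNA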
FGF22 binding: binders of human FGF22 protein, primary screen, FGF22 synaptogenesis inhibitor project, biophysical, thermal shift, single point; Fibroblast growth factor 22 (Homo sapiens), Q9HCT0; recombinant FGF22 thermal shift, SYPRO orange fluorescence; percent of sucrose octasulfate shift, DMSO zero; activity (Tm shift, normalised), % at 9.99 µM; actives 1.5% (n = 340,000); AID 651658, 2012;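 active = mean Tm shift, scaled 0 neutral to 100 positive control, at about 1.3% or above, every replicate too, limit read from the data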
Target sequence (Q9HCT0 whole entry, looked up): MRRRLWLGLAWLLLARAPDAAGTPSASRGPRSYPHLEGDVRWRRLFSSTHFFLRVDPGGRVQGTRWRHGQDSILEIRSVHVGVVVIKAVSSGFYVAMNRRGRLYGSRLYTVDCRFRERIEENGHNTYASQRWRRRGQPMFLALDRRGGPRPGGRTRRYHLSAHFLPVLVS
GRIN3A LBD mod: binders of NR3A ligand-binding domain, primary screen, biophysical, differential scanning fluorimetry, uHTS | Tm shift relative to glycine control, % at 25 µM | Glutamate receptor ionotropic, NMDA 3A (GRIN3A) ligand-binding domain | NR3A LBD differential scanning fluorimetry, Tm shift; 0% = protein alone, 100% = glycine-bound protein | AID 1259313, 2017 | actives 2.5% (n = 340,000);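 active = melting temperature shift of at least 10% of the positive control shift, at one fixed dose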
EBNA-1 inhibitor: EBNA-1 DNA-binding inhibitors, primary screen, biochemical, fluorescence polarization; AID 1950, 2009; actives 0.34% (n = 300,000); inhibition, % at 14.8 µM; in the data active = inhibition above about 28%
ZTA counter: ZTA (EBV) inhibition in EBNA-1 counter-screen | P03206 | ZTA-DNA binding, fluorescence polarization | inhibition, % at 11 µM | actives 0.15% (n = 320,000) | AID 2234; in the data active = inhibition above about 33%
Target sequence (P03206 whole entry, looked up): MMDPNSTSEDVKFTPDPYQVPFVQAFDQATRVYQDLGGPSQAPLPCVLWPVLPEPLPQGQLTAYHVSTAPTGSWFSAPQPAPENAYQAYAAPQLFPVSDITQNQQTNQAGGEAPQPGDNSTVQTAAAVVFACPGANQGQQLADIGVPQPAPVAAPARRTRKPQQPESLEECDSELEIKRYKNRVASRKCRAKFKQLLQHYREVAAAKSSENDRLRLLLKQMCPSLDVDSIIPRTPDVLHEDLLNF
HCV NS3 hel inh: inhibitors of HCV NS3 helicase, primary screen, biochemical, Cy5 molecular beacon fluorescence | actives 0.56% (n = 290,000) | Hepatitis C virus NS3 helicase | NS3 helicase DNA unwinding | inhibition, % at 10.9 µM;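 active = inhibition above the mean of all tested compounds plus 3 SD, set per campaign, cut at about 35% in these data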;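 note: 0% = DMSO wells and 100% = thioflavine S control wells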
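System: HCV NS3 helicase fragment; control set: DMSO and thioflavine S; technique: Cy5 fluorescence at 0 and 60 min, beacon hairpin quenching; reagent: beacon DNA duplex substrate plus ATP; replicates: singlicate; schedule: 1 h reaction at 25 °C, ATP-initiated; medium: MOPS buffer pH 6.5 with MgCl2, DTT, Tween20, BSA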
Active calls of the source: *; nt = no result shown.

SMILES	DNA FID counter	FGF22 binding	GRIN3A LBD mod	EBNA-1 inhibitor	ZTA counter	HCV NS3 hel inh
C=CCn1c(N)c(C(=O)Nc2cccc(C)c2)c2nc3ccccc3nc21	3	nt	18*	-6	9	-4
O=C(CSc1nc(-c2ccccc2)nc2c1Cc1ccccc1O2)Nc1ccc(C(=O)O)cc1	-20	1	32*	nt	nt	10
O=C(O)c1ccc(NC(=O)c2cn(-c3ccccc3)nc2-c2ccccc2)cc1	-35	nt	0	-8	6	13
O=C(O)c1cccc(NC(=O)c2cn(-c3ccccc3)nc2-c2cccc(Br)c2)c1	-4	0	15*	9	9	1
CCN1CCN(CC(O)COCc2cc(OC)c(OC)c(OC)c2)CC1 (stereo unspecified)	-2	0	-3	1	0	-6
O=C(O)c1ccc(NC(=O)c2cn(-c3ccccc3)nc2-c2ccc(Br)cc2)cc1	-12	1.6*	8	-14	-6	-28
CCC(=O)Nc1ccc(NC(=S)NC(=O)c2cc3ccccc3o2)cc1	-1	0	-9	5	10	3
NS(=O)(=O)c1ccc(CCNC(=S)NC2CCCC2)cc1	16	0	1	5	-14	2
COc1ccc(CC(C)N2CCN(c3ccccc3OC)CC2)cc1OC (stereo unspecified)	-2	nt	-3	13	0	-13
Nc1nc(Nc2cccc(F)c2)nc2ccccc12	13	nt	26*	-12	6	-19
COc1ccc(Br)c2oc(SC)cc(=O)c12	-8	0	10*	-1	-2	2
O=C(C[C@@H]1CC[C@H]2[C@@H](COC[C@@H](O)CN2Cc2nccs2)O1)NCc1ccc(F)cc1	nt	0	nt	nt	nt	nt
CCc1cccc2c(C(=O)COC(=O)c3ccc(O)cc3)c[nH]c12	0	0	15*	17	-3	-14
C[C@@H]1CN([C@@H](C)CO)C(=O)c2cccc(NS(C)(=O)=O)c2O[C@@H]1CN(C)Cc1ccc(C(=O)Nc2ccccc2N)cc1	nt	0	nt	nt	nt	nt
Cc1cc(C)n(C(=O)c2ccc([N+](=O)[O-])cc2N)n1	2	43*	-1	9	2	-20
Cc1ccc(NC(=O)/C=C/c2cccc(C(F)(F)F)c2)cc1	2	18*	25*	7	12	-1
Cc1noc(C)c1NC(=O)N[C@@H]1CC[C@@H](CCNC(=O)C2CCC2)O[C@H]1CO	nt	0	nt	nt	nt	nt
COc1ccc(NC(=S)NC(NC(=O)c2cccc(C)c2)C(Cl)(Cl)Cl)c([N+](=O)[O-])c1 (stereo unspecified)	5	nt	10*	7	19	4
COc1ccccc1C(=O)Nc1ccc(S(=O)(=O)Nc2cc(C)nc(C)n2)cc1	-5	nt	16*	2	7	-3
Cc1ccccc1C(=O)NNC(=S)NC(=O)c1cccnc1	-1	43*	-1	-11	-4	18
O=C(Nc1ccncc1)c1cncc(Br)c1	1	nt	11*	-6	-13	-5
CN(C)CC(=O)Nc1ccc2c(c1)[C@H]1C[C@@H](CC(=O)NCCc3ccccc3)O[C@@H](CO)[C@H]1O2	nt	0	nt	nt	nt	nt
CO[C@H]1CN(C)C(=O)c2ccc(NC(C)=O)cc2OC[C@@H](C)N(CCc2ccccc2)C[C@H]1C	nt	0	nt	nt	nt	nt
CC1CN(C(=O)C(C)N2CCN(c3cccc(Cl)c3)CC2)CC(C)O1 (stereo unspecified)	-10	0	-2	9	10	2
CCCC(=O)Nc1ccc2c(c1)C(=O)N(C)[C@@H]1CC[C@@H](CC(=O)NCC(F)(F)F)O[C@@H]1CO2	nt	0	nt	nt	nt	nt
SMILES	DNA FID counter	FGF22 binding	GRIN3A LBD mod	EBNA-1 inhibitor	ZTA counter	HCV NS3 hel inh
CCCNC(=O)N1C[C@@H](O)COC[C@H]2O[C@@H](CC(=O)N3CCOCC3)CC[C@@H]21	nt	0	nt	nt	nt	nt
O=C(O)c1ccc(N/N=C/c2c[nH]c3ccccc23)cc1	-6	0	10*	1	0	7
Cc1ccc(-c2cnc3c(c2)C(=O)N([C@H](C)CO)C[C@@H](C)[C@H](CN(C)C)O3)cc1	nt	0	nt	nt	nt	nt
COc1cccc(NC(=O)c2ccc(NCCCN3CC(C)CC(C)C3)c([N+](=O)[O-])c2)c1 (stereo unspecified)	51*	0	1	nt	nt	-88
CCN(CC(=O)Nc1c(F)cccc1F)C(=O)c1ccc2ccccc2n1	nt	0	15*	-3	4	nt
COc1ccc(Cl)cc1NC(=O)c1nnn(CC(=O)Nc2ccc(C)c(C)c2)c1N	-2	0	14*	2	10	3
O=S(=O)(Nc1nc2ccccc2nc1Nc1ccc2c(c1)OCO2)c1ccccc1	6	nt	8	12	16	5
Nc1ccc2nc3c(=O)n(CCc4ccccc4)c(=O)[nH]c3nc2c1	-2	-1	-2	-13	-7	19
c1ccc2c(-c3c[nH]c4ccccc34)c3ccccc3nc2c1	11	nt	0	-4	19	-11
COc1ccc(C2(CNS(=O)(=O)c3ccc(C)cc3)CCOCC2)cc1	-8	0	0	-11	-6	4
COc1ccc(-c2cc(C(=O)OCC(=O)Nc3ccc4c(c3)OCO4)c3ccccc3n2)cc1	0	0	15*	6	-17	-15
N#C[C@@H]1[C@H](c2ccccc2-c2ccccc2F)[C@@H](CO)N1C(=O)C1CCC1	nt	0	nt	nt	nt	nt
Cn1c(=O)[nH]c(=O)c2c1nc(SCCN1CCCCC1)n2Cc1ccccc1	14	nt	12*	4	15	3
O=C(Nc1ccc2c(c1)OCO2)N[C@@H]1CC[C@H](CC(=O)N2CCN(c3ccccc3)CC2)O[C@H]1CO	nt	0	nt	nt	nt	nt
O=C(Nc1cccc(C(F)(F)F)c1)C1(c2ccccc2)CC1	-6	nt	12*	-5	-2	4
COc1ccccc1-c1ccc2c(c1)[C@H]1[C@H](CCN1S(=O)(=O)c1cccc(C)c1)[C@@H](CO)N2	nt	1	nt	nt	nt	nt
CCOC(=O)c1ccc(NC(=S)NCCc2ccccc2)cc1	-10	nt	6	-2	17	-11
CC1=Cc2ccccc2C(C#N)N1C(=O)c1ccccc1 (stereo unspecified)	5	44*	-1	0	-19	-1
Cc1cccc(OCc2nnc(N)s2)c1C	1	nt	12*	0	-3	-7
C[C@@H]1CN([C@@H](C)CO)C(=O)Cc2cc(NS(C)(=O)=O)ccc2O[C@@H]1CN(C)Cc1ccc(C(=O)O)cc1	nt	0	nt	nt	nt	nt
CC(C)NC(=O)N1C[C@@H]2[C@H](c3ccccc31)[C@H](CO)N2C(=O)c1ccc(F)cc1	nt	0	nt	nt	nt	nt
CO[C@H]1CN(C)C(=O)c2ccc(NS(=O)(=O)c3cn(C)cn3)cc2OC[C@H](C)N(CCC(F)(F)F)C[C@@H]1C	nt	0	nt	nt	nt	nt
